Assays:
[1] = molecular target: T1, Vascular endothelial growth factor receptor 1 (Homo sapiens, UniProt P17948); assay: Inhibition of recombinant GST-tagged VEGFR1 expressed in Sf9 insect cells at 1 uM after 120 mins by Kinase-Glo assay
Aurora kinase A = molecular target: T2, Aurora kinase A (Homo sapiens, UniProt O14965); assay: Inhibition of recombinant GST-tagged Aurora A expressed in Sf9 insect cells after 90 mins by Kinase-Glo assay
T2 sequence (O14965 whole entry): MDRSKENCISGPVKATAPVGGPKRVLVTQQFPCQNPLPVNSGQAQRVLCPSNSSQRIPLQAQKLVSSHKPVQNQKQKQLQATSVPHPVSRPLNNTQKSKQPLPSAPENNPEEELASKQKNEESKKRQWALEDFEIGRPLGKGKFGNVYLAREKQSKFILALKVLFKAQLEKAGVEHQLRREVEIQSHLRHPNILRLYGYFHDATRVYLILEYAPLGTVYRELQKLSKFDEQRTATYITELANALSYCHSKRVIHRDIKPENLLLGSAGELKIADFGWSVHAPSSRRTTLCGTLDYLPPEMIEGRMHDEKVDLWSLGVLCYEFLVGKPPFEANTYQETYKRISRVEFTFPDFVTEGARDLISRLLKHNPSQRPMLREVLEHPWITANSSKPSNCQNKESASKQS
Summary of the method: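 GST-Aurora A kinase domain (S123–S401, 150 ng) from Sf9 cells. Buffer was 50 mM Tris-HCl pH 7.4 with 10 mM NaCl, 10 mM MgCl2, 0.01% BSA and 1 mM DTT. Kinase-Glo Plus was added for 20 min at 25 °C before the luminescence read.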

MOLM-13 = assay: Antiproliferation activity against human MOLM13 cells expressing FLT3 mutation assessed as cell viability after 72 hrs by MTS method; type: functional; settings: MOLM-13, 72 h
[2] = molecular target: T3, Vascular endothelial growth factor receptor 2 (Homo sapiens, UniProt P35968); assay: Inhibition of recombinant GST-tagged VEGFR2 expressed in Sf9 insect cells after 120 mins by Kinase-Glo assay; type: cell-based
T3 sequence (P35968 whole entry, the tested form may be a part): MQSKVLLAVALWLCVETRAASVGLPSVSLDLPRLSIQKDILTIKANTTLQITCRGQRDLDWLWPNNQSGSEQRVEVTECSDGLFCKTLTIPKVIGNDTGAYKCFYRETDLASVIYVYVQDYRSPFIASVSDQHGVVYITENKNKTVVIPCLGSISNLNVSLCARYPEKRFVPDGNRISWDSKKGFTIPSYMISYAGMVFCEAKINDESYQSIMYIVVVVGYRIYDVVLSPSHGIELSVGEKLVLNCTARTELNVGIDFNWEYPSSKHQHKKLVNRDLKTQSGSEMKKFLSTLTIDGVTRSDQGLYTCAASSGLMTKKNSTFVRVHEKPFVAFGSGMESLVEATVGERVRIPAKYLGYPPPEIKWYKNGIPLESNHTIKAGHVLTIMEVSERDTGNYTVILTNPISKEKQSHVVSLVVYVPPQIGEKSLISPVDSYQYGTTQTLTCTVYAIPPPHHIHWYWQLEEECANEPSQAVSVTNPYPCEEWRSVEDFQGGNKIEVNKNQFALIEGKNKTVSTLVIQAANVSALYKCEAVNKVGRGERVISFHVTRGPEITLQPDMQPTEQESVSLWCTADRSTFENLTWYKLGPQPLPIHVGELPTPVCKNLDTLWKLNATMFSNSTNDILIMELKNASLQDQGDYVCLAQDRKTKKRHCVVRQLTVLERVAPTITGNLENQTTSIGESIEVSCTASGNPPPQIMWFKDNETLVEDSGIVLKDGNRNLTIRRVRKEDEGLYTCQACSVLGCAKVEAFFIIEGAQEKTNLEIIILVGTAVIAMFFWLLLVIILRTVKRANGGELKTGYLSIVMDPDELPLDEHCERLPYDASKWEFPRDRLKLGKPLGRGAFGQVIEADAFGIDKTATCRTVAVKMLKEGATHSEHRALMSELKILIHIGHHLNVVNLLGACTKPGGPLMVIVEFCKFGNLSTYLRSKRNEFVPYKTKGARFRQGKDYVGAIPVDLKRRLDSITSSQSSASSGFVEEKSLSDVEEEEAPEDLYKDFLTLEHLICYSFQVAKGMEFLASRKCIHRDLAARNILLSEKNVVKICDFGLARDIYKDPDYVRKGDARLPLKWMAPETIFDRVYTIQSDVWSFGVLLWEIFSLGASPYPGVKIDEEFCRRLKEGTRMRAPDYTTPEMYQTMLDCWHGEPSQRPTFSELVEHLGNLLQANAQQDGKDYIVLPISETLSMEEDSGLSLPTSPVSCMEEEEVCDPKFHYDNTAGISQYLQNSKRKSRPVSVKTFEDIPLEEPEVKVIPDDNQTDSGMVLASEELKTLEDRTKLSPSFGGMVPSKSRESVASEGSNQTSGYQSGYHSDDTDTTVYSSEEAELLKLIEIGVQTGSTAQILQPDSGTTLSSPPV

[3] = molecular target: T4, Receptor-type tyrosine-protein kinase FLT3 (Homo sapiens, UniProt P36888); assay: Inhibition of GST-tagged FLT3 expressing wild type kinase domain expressed in Sf9 insect cells after 4 hrs by Kinase-Glo assay
T4 sequence (P36888 whole entry): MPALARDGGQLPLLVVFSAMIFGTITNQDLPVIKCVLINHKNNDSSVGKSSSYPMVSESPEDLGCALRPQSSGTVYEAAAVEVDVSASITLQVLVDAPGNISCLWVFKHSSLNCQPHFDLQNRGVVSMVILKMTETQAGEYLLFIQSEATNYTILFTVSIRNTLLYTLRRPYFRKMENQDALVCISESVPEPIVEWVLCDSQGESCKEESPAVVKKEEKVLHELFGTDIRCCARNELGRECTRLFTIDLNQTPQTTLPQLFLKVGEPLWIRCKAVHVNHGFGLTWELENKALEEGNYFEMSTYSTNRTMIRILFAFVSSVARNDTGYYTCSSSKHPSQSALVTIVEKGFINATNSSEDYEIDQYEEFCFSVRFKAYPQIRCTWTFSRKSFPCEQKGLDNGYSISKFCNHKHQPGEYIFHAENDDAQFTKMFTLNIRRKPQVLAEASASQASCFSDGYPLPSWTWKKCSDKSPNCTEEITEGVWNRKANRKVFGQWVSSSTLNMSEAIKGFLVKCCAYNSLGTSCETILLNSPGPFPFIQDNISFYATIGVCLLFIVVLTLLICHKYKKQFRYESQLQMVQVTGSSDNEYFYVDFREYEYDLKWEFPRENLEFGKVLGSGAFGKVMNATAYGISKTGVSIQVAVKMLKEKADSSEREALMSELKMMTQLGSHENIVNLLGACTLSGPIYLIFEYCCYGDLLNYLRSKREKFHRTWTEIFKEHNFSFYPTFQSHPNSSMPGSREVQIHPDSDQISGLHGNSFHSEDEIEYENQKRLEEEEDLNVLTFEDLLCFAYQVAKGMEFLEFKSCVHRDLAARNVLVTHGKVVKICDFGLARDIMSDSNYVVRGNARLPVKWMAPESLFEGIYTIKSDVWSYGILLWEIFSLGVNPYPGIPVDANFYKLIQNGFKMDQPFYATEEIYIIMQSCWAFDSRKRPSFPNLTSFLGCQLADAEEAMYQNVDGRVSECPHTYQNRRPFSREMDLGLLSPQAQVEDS

[4] = molecular target: T1, Vascular endothelial growth factor receptor 1; assay: Inhibition of recombinant GST-tagged VEGFR1 expressed in Sf9 insect cells after 120 mins by Kinase-Glo assay
Summary of the method: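 GST-VEGFR1 (R781–I1338) or GST-VEGFR2 (V789–V1356) kinase domain, 50–100 ng, from Sf9 cells. Read-out was Kinase-Glo Plus luminescence.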

[5] = Ratio GI50 for human MOLM13 cells to IC50 for GST-tagged FLT3 expressing wild type kinase domain; type: functional, MOLM-13
U-937 = assay: Antiproliferation activity against human FLT3 gene-deficient U937 cells after 72 hrs by MTS method; type: functional; settings: U-937, 72 h
MOLT-4 = assay: Antiproliferation activity against human MOLT4 after 72 hrs by MTS method; type: functional; settings: MOLT-4, 72 h
MV4-11 = assay: Antiproliferation activity against FLT3/ITD harboring human MV4-11 cells after 72 hrs by MTS method; type: functional; settings: MV4-11, 72 h
K562 = assay: Antiproliferation activity against human K562 cells expressing wild type BCR/ABL after 72 hrs by MTS method; type: functional; settings: K562, 72 h
[6] = Antiproliferation activity against human RS4:11 cells expressing wild type FLT3 after 72 hrs by MTS method; type: functional; settings: RS4-11, 72 h
[7] = molecular target: T3, Vascular endothelial growth factor receptor 2; assay: Inhibition of recombinant GST-tagged VEGFR2 expressed in Sf9 insect cells at 1 uM after 120 mins by Kinase-Glo assay

T1 sequence (P17948 whole entry): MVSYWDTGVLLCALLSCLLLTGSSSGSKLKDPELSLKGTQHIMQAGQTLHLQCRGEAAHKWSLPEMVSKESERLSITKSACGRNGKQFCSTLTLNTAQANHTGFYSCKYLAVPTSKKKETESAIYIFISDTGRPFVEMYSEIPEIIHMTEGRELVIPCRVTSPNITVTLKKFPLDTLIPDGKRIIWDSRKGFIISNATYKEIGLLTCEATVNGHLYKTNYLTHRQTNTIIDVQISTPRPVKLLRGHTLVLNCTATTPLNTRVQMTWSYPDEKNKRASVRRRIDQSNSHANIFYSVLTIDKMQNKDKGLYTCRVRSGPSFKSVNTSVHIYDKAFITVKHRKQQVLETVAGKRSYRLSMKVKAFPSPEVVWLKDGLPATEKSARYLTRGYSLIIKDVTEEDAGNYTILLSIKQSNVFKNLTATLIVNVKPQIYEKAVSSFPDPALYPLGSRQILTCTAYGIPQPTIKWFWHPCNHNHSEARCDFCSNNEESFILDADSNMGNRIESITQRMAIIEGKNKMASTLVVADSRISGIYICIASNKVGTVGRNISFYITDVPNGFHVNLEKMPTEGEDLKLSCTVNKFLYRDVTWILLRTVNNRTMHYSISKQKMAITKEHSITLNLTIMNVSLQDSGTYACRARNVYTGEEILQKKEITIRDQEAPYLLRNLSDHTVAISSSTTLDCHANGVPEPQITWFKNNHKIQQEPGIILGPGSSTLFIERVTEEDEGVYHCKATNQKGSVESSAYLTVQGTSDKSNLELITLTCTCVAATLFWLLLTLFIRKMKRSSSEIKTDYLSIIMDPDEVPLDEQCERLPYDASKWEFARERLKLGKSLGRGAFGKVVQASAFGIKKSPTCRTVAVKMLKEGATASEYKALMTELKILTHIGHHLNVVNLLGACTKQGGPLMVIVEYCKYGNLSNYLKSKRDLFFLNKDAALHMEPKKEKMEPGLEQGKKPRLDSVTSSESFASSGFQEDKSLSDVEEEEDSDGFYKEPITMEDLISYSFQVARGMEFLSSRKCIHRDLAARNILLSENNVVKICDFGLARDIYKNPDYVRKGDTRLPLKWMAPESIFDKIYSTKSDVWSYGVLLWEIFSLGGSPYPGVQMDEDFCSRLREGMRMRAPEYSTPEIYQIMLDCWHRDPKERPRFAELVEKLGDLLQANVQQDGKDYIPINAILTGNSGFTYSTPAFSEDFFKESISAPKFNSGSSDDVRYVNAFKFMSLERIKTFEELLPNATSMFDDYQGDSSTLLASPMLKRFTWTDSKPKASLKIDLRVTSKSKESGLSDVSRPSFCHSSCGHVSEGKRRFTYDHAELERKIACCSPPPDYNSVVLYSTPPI

| SMILES | inhibition [1] [%] | IC50 (Aurora kinase A) [nM] | GI50 (MOLM-13) [nM] | IC50 [2] [nM] | IC50 [3] [nM] | IC50 [4] [nM] | Ratio [5] | GI50 (U-937) [nM] | GI50 (MOLT-4) [nM] | GI50 (MV4-11) [nM] | GI50 (K562) [nM] | GI50 [6] [nM] | inhibition [7] [%] |
| --- | --- | --- | --- | --- | --- | --- | --- | --- | --- | --- | --- | --- | --- |
| O=C(Nc1cc(-c2cccc(NS(=O)(=O)c3ccccc3)c2)n[nH]1)c1ccc(CN2CCOCC2)cc1 | 52 | 220 | 67 | 560 | 350 |  |  |  |  |  |  |  |  |
| Cc1nc(Nc2cc(-c3cccc(NS(=O)(=O)c4ccccc4)c3)n[nH]2)cc(N2CCC(O)CC2)n1 |  | 540 | 120 | > 1000 | 10 | > 1000 | 12 |  |  |  |  |  |  |
| Cc1ccc(F)c(NC(=O)Nc2ccc(-c3cccc4[nH]nc(N)c34)cc2)c1 [LINIFANIB] |  |  |  |  |  |  |  | 19000 | 6700 | 40 | > 20000 | 9200 |  |
| Cc1nc(NCCN(C)C)cc(Nc2cc(-c3cccc(NS(=O)(=O)c4ccccc4)c3)n[nH]2)n1 |  | > 1000 | 180 |  | 71 | > 1000 |  |  |  |  |  |  | 55 |

Reference: ChEMBL document CHEMBL1806486, “Discovery and evaluation of 3-phenyl-1H-5-pyrazolylamine-based derivatives as potent, selective and efficacious inhibitors of FMS-like tyrosine kinase-3 (FLT3)” (Bioorg Med Chem, 2011)
